From ChEMBL document CHEMBL4825671, “Design, synthesis and biological evaluation of novel FXIa inhibitors with 2-phenyl-1H-imidazole-5-carboxamide moiety as P1 fragment” (Eur J Med Chem, 2021) come the findings set out here.

The first assay deals with T1, Coagulation factor XI (Homo sapiens, UniProt P03951). Nature of the assay: Inhibition of coagulation factor 11a (unknown origin) at 500 uM using (p-Glu-Pro-Arg-pNa,HCl) as substrate preincubated for 5 mins followed by substrate addition and measured after 10 mins relative to control. Particulars: time 15.0 min.
T1 sequence (P03951 19-387 limits assumed): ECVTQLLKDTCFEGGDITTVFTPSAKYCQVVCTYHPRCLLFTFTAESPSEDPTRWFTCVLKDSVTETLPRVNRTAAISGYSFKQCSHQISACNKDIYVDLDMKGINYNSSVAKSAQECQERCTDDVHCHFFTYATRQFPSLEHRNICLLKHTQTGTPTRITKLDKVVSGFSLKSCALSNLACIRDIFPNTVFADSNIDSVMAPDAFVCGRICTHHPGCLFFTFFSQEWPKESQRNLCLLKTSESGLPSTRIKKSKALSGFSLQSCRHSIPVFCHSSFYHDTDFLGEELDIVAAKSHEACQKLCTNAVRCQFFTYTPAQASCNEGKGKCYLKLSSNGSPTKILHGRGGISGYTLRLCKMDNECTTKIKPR
T1 sequence (P03951 388-625 limits assumed): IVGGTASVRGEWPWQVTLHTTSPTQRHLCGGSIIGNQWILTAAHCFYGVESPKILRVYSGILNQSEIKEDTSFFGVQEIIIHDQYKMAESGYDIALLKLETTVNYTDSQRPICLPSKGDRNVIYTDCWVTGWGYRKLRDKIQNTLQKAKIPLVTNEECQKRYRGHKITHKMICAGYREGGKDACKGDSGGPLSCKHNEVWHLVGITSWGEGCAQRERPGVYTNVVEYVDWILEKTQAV
For orientation: inhibition means the drop in the measured response relative to a control, in per cent. High values mean a response far below the control, low ones a response near the control. In turn, `Cc1nc(-c2ccc(OCC(C)C)c(C#N)c2)n(O)c1C(=O)O` returned an inhibition of 29.8%.

The target in another assay is T1, Coagulation factor XI. Nature of the assay: Binding affinity to coagulation factor 11a (unknown origin) assessed as inhibition constant using (p-Glu-Pro-Arg-pNa,HCl) as substrate preincubated for 5 mins followed by substrate addition and measured after 10 mins.
Settings: not given
For orientation: Ki means a measure of affinity in units of concentration, obtained from inhibition or displacement. As to `Cc1nc(-c2cccc(Cl)c2F)n(O)c1C(=O)N[C@@H](Cc1ccc(Cl)cc1)C(=O)Nc1ccc2[nH]c(C(=O)O)cc2c1`, the Ki stood at 356 nM.
Same read-out and setting: in the case of `NC[C@H]1CC[C@H](C(=O)N[C@@H](Cc2ccccc2)c2nc(-c3ccc4c(N)n[nH]c4c3)c(Cl)[nH]2)CC1` it was 1.5 nM.
On the same count and under the same terms, in the case of `CC(=O)Nc1ccc(C[C@H](NC(=O)c2c(C)nc(-c3cccc(Cl)c3F)n2O)C(=O)Nc2ccc3[nH]c(C(=O)O)cc3c2)cc1` it was 392 nM; in that of `Cc1nc(-c2ccccc2Cl)n(O)c1C(=O)N[C@@H](Cc1ccccc1)C(=O)Nc1ccc(C(=O)O)cc1`, greater than 100000 nM.
On to `Cc1nc(-c2cccc(Cl)c2F)n(O)c1C(=O)N[C@@H](Cc1ccc(NC(=O)CC(C)C)cc1)C(=O)Nc1ccc2[nH]c(C(=O)O)cc2c1`, for which the Ki amounted to 26 nM.
The same measure, in the same setting: in the case of `Cc1nc(-c2cccc(Cl)c2F)n(O)c1C(=O)N[C@@H](Cc1ccccc1)C(=O)Nc1ccc(C(=O)O)cc1` it was 11800 nM; in that of `Cc1nc(-c2cccc(Cl)c2F)n(O)c1C(=O)N[C@@H](Cc1ccc(NC(=O)C2CCCC2)cc1)C(=O)Nc1ccc2[nH]c(C(=O)O)cc2c1`, 33.9 nM.
The same measure, in the same setting: in the case of `Cc1nc(-c2ccccc2C#N)n(O)c1C(=O)N[C@@H](Cc1ccccc1)C(=O)Nc1ccc(C(=O)O)cc1` it was 18900 nM; in that of `Cc1nc(-c2cccc(Cl)c2F)n(O)c1C(=O)N[C@@H](Cc1ccc(NC(=O)c2ccccc2)cc1)C(=O)Nc1ccc2[nH]c(C(=O)O)cc2c1`, 366 nM; in that of `Cc1nc(-c2cccc(Cl)c2F)n(O)c1C(=O)N[C@@H](Cc1ccc(NC(=O)c2ccccn2)cc1)C(=O)Nc1ccc2[nH]c(C(=O)O)cc2c1`, 155 nM.
Take `C#CC(=O)Nc1ccc(C[C@H](NC(=O)c2c(C)nc(-c3cccc(Cl)c3F)n2O)C(=O)Nc2ccc3[nH]c(C(=O)O)cc3c2)cc1`: the Ki was determined as 53 nM.
In the case of `Cc1nc(-c2cccc(Cl)c2F)n(O)c1C(=O)N[C@@H](Cc1ccc(NC(=O)c2ncccn2)cc1)C(=O)Nc1ccc2[nH]c(C(=O)O)cc2c1`, the Ki stood at 81.3 nM.
With `Cc1nc(-c2ccc(Cl)cc2)n(O)c1C(=O)N[C@@H](Cc1ccccc1)C(=O)Nc1ccc(C(=O)O)cc1`, the Ki was greater than 100000 nM.
Same read-out and setting: in the case of `Cc1nc(-c2cccc(Cl)c2F)n(O)c1C(=O)N[C@@H](Cc1ccc(NC(=O)C2CC2)cc1)C(=O)Nc1ccc2[nH]c(C(=O)O)cc2c1` it was 259 nM; in that of `Cc1nc(-c2cccc(Cl)c2F)n(O)c1C(=O)N[C@@H](Cc1ccc(Br)cc1)C(=O)Nc1ccc2[nH]c(C(=O)O)cc2c1`, 962 nM; in that of `CC#CC(=O)Nc1ccc(C[C@H](NC(=O)c2c(C)nc(-c3cccc(Cl)c3F)n2O)C(=O)Nc2ccc3[nH]c(C(=O)O)cc3c2)cc1`, 31 nM.
Same read-out and setting: with `Cc1nc(-c2cccc(Cl)c2F)n(O)c1C(=O)N[C@@H](Cc1ccc(NC(=O)C(C)C)cc1)C(=O)Nc1ccc2[nH]c(C(=O)O)cc2c1` the figure was 156 nM.
On the same count and under the same terms, with `Cc1nc(-c2ccc(OCC(C)C)c(C#N)c2)n(O)c1C(=O)O` the figure was greater than 500000 nM.
On to `Cc1nc(-c2cccc(C#N)c2)n(O)c1C(=O)N[C@@H](Cc1ccccc1)C(=O)Nc1ccc(C(=O)O)cc1`, for which the Ki came out at 23900 nM.
Turning to `Cc1nc(-c2cccc(Cl)c2F)n(O)c1C(=O)N[C@@H](Cc1ccccc1)C(=O)Nc1ccc2[nH]c(C(=O)O)cc2c1`, the Ki was determined as 2820 nM.
Still for that read-out and setting: with `Cc1nc(-c2cccc(Cl)c2F)n(O)c1C(=O)N[C@@H](Cc1ccc(F)cc1)C(=O)Nc1ccc2[nH]c(C(=O)O)cc2c1` the figure was 486 nM.
Take `Cc1nc(-c2ccc(O)c(C#N)c2)n(O)c1C(=O)O`: the Ki is 228000 nM.
Turning to `Cc1nc(-c2cccc(C#N)c2)n(O)c1C(=O)O`, the Ki was 120000 nM.
As to `COc1ccc(-c2nc(C)c(C(=O)O)n2O)cc1C#N`, the Ki worked out at 243000 nM.
In the case of `Cc1nc(-c2ccc(C#N)cc2)n(O)c1C(=O)N[C@@H](Cc1ccccc1)C(=O)Nc1ccc(C(=O)O)cc1`, the Ki is greater than 100000 nM.
Still for that read-out and setting: in the case of `COn1c(-c2cccc(Cl)c2F)nc(C)c1C(=O)N[C@@H](Cc1ccccc1)C(=O)Nc1ccc(C(=O)O)cc1` it was greater than 100000 nM.
On the same count and under the same terms, with `Cc1nc(-c2cccc(Cl)c2F)n(O)c1C(=O)N[C@@H](Cc1ccc(NC(=O)C2CCC2)cc1)C(=O)Nc1ccc2[nH]c(C(=O)O)cc2c1` the figure was 22.5 nM; with `Cc1nc(-c2cccc(Cl)c2F)n(C)c1C(=O)N[C@@H](Cc1ccccc1)C(=O)Nc1ccc(C(=O)O)cc1`, 22400 nM; with `Cc1nc(-c2cccc(Cl)c2F)n(O)c1C(=O)N[C@@H](Cc1ccc(NC(=O)C2CCCCC2)cc1)C(=O)Nc1ccc2[nH]c(C(=O)O)cc2c1`, 56.3 nM.
Still for that read-out and setting: with `Cc1nc(-c2ccccc2)n(O)c1C(=O)N[C@@H](Cc1ccccc1)C(=O)Nc1ccc(C(=O)O)cc1` the figure was greater than 100000 nM.
On to `Cc1nc(-c2cccc(Cl)c2)n(O)c1C(=O)N[C@@H](Cc1ccccc1)C(=O)Nc1ccc(C(=O)O)cc1`, for which the Ki came out at 14500 nM.
On the same count and under the same terms, with `Cc1nc(-c2cccc(Cl)c2F)[nH]c1C(=O)N[C@@H](Cc1ccccc1)C(=O)Nc1ccc(C(=O)O)cc1` the figure was 26400 nM; with `Cc1nc(-c2cccc(Cl)c2F)n(O)c1C(=O)N[C@@H](Cc1ccccc1)C(=O)Nc1ccc(CC(=O)O)cc1`, 6860 nM.
Still for that read-out and setting: with `Cc1nc(-c2cccc(Cl)c2F)n(O)c1C(=O)N[C@@H](Cc1ccc(N)cc1)C(=O)Nc1ccc2[nH]c(C(=O)O)cc2c1` the figure was 3080 nM.
On the same count and under the same terms, in the case of `Cc1nc(-c2cccc(Cl)c2F)n(O)c1C(=O)N[C@@H](Cc1ccc([N+](=O)[O-])cc1)C(=O)Nc1ccc2[nH]c(C(=O)O)cc2c1` it was 7320 nM.

Another assay relates to Oryctolagus cuniculus. Kind of assay: Antithrombotic activity in New Zealand White rabbit model of AV-shunt induced thrombosis assessed as reduction in thrombosis weight by measuring inhibition of thrombosis formation at 0.5 mg/kg, administered as iv bolus dose and subsequently followed by 0.8 mg/kg/hr as iv infusion relative to control.
Settings: not given
The class given is functional. Summed up: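 Male New Zealand White rabbits under urethane anesthesia (1.25 g/kg). A control-period AV shunt gave the baseline thrombus wet weight, found by subtraction. The compound in saline vehicle was then given as an IV bolus followed by continuous IV infusion via the jugular vein. A new AV shunt ran for 40 min. Result is % inhibition of thrombus formation, treatment versus control period. Three rabbits per group.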
Take `NC[C@H]1CC[C@H](C(=O)N[C@@H](Cc2ccccc2)c2nc(-c3ccc4c(N)n[nH]c4c3)c(Cl)[nH]2)CC1`: the “inhibition (INH)” value came out at 59.26%.

In another assay the target is T1, Coagulation factor XI. Kind of assay: Inhibition of coagulation factor 11a (unknown origin) at 100 uM using (p-Glu-Pro-Arg-pNa,HCl) as substrate preincubated for 5 mins followed by substrate addition and measured after 10 mins relative to control. Particulars: time 15.0 min.
In the case of `Cc1nc(-c2ccccc2Cl)n(O)c1C(=O)N[C@@H](Cc1ccccc1)C(=O)Nc1ccc(C(=O)O)cc1`, the inhibition was found to be 34.1%.
Same read-out and setting: in the case of `Cc1nc(-c2ccccc2C#N)n(O)c1C(=O)N[C@@H](Cc1ccccc1)C(=O)Nc1ccc(C(=O)O)cc1` it was 16.4%; in that of `Cc1nc(-c2ccc(Cl)cc2)n(O)c1C(=O)N[C@@H](Cc1ccccc1)C(=O)Nc1ccc(C(=O)O)cc1`, 22.5%; in that of `Cc1nc(-c2ccc(C#N)cc2)n(O)c1C(=O)N[C@@H](Cc1ccccc1)C(=O)Nc1ccc(C(=O)O)cc1`, 0%.
Compound `COn1c(-c2cccc(Cl)c2F)nc(C)c1C(=O)N[C@@H](Cc1ccccc1)C(=O)Nc1ccc(C(=O)O)cc1` came in with an inhibition of 0%.
